ChEMBL document CHEMBL1641429, “Synthesis and xanthine oxidase inhibitory activity of 7-methyl-2-(phenoxymethyl)-5H-[1,3,4]thiadiazolo[3,2-a]pyrimidin-5-one derivatives” (Bioorg Med Chem, 2011)

Tests used:
[1] = molecular target: Xanthine dehydrogenase/oxidase (Bos taurus, UniProt P80457); experiment: Inhibition of bovine milk xanthine oxidase by spectrophotometry
[2] = Inhibition of microbial xanthine oxidase by spectrophotometry
Outline: (§1)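 Enzyme source: for line 2, supernatant of centrifuged rat liver homogenate stored at −80 °C; for line 1, commercial microbial XO run the same way. Mix of 50 mM potassium phosphate pH 7.5, 0.3 mM EDTA and enzyme. Reaction started with xanthine substrate plus test compound. Protein by Lowry, BSA standard.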

[3] = molecular target: Xanthine dehydrogenase/oxidase (Rattus norvegicus, UniProt P22985); experiment: Inhibition of rat liver xanthine oxidase by spectrophotometry
Xanthine dehydrogenase/oxidase (Rattus norvegicus, UniProt P22985), sequence (P22985 whole entry): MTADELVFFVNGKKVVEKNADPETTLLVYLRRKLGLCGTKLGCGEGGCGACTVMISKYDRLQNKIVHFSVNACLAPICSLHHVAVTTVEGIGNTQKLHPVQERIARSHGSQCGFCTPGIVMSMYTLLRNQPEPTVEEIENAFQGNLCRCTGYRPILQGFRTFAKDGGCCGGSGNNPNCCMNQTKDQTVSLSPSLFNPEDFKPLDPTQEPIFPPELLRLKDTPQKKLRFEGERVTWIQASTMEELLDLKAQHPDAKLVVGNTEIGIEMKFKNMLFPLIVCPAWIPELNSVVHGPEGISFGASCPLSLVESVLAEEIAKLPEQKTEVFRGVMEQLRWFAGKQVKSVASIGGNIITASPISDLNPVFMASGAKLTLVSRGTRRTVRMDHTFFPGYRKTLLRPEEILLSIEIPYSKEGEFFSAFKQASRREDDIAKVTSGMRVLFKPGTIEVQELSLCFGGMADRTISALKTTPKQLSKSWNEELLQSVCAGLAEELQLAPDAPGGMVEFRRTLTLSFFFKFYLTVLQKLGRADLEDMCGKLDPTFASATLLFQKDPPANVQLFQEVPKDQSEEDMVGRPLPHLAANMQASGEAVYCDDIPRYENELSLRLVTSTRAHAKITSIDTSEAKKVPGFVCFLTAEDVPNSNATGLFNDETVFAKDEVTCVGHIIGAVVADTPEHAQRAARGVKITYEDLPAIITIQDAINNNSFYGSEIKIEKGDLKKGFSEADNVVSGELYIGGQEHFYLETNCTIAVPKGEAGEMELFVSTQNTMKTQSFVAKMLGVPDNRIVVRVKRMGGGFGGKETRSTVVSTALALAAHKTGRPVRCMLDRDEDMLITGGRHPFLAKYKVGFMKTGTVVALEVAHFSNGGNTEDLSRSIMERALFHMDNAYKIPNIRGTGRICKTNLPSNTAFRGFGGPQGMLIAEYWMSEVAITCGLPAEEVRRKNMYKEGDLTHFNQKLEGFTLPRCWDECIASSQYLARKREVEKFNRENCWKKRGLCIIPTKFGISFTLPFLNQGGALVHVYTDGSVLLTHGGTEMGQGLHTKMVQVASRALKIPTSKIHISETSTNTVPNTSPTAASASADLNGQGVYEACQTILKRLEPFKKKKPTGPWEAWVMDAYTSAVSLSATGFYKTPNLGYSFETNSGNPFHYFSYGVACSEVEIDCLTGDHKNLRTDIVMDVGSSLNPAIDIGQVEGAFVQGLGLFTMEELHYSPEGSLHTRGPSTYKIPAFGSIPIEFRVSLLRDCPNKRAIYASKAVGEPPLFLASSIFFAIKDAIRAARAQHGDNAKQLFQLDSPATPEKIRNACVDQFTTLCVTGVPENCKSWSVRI
Outline: as §1, with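 “compound. Uric acid read at 292 nm at 10 min intervals, ambient temperature. % inhibition versus control without compound; triplicates.” for “compound.”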

Xanthine dehydrogenase/oxidase (Bos taurus, UniProt P80457), sequence (P80457 whole entry): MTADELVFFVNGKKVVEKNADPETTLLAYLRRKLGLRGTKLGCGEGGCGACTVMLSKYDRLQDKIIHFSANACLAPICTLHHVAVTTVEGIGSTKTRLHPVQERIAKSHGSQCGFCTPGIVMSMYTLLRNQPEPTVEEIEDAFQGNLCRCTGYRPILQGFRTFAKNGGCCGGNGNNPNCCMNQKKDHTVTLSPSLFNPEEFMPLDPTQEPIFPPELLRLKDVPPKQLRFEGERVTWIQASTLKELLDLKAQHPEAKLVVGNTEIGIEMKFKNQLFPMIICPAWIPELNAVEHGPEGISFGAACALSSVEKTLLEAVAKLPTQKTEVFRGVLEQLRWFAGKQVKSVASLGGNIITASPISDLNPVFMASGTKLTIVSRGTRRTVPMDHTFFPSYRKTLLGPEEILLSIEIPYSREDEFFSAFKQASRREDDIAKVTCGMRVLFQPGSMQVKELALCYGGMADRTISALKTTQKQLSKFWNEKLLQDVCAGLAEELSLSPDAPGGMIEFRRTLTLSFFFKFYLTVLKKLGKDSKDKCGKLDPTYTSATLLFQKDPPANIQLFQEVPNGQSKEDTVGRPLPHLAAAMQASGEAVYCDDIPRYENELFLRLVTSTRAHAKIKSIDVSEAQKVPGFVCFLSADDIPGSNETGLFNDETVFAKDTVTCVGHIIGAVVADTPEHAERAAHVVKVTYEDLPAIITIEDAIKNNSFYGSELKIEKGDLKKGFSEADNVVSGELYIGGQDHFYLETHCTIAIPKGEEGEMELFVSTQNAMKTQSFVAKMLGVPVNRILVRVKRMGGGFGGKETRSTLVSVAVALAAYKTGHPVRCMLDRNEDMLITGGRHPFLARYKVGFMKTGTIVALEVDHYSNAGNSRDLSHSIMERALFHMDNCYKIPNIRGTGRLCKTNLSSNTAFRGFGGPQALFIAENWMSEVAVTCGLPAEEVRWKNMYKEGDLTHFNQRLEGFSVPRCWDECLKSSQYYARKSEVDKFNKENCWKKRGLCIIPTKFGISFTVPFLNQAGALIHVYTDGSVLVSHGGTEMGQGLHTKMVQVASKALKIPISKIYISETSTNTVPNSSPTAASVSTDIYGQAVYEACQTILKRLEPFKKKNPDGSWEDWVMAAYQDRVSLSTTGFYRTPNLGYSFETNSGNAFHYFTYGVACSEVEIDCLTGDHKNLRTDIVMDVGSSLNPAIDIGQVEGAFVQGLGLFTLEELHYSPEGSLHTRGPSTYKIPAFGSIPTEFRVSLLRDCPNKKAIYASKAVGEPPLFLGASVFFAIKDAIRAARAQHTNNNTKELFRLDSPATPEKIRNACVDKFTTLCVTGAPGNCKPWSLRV

IC50 [1] | IC50 [2] | IC50 [3] | Structure (SMILES)
0.461 µM | 0.423 µM | 0.449 µM | Cc1cc(=O)n2nc(COc3ccc(Cl)cc3)sc2n1
0.269 µM | 0.269 µM | 0.289 µM | COc1ccc(OCc2nn3c(=O)cc(C)nc3s2)cc1
0.603 µM | – | 0.413 µM | Cc1cc(=O)n2nc(COc3ccccc3Br)sc2n1
0.326 µM | 0.346 µM | 0.362 µM | Cc1cc(=O)n2nc(COc3ccccc3C)sc2n1
1.65 µM | 1.82 µM | 1.83 µM | Cc1cc(=O)n2nc(COc3ccccc3Cl)sc2n1
0.634 µM | 0.596 µM | 0.623 µM | Cc1cc(=O)n2nc(COc3ccc(Cl)c(C)c3)sc2n1
1.03 µM | 1.11 µM | 1.07 µM | Cc1cccc(OCc2nn3c(=O)cc(C)nc3s2)c1
– | 2.24 µM | – | Cc1cc(=O)n2nc(COc3ccc(F)cc3)sc2n1
2.5 µM | – | 2.03 µM | Cc1cc(=O)n2nc(COc3ccc([N+](=O)[O-])cc3)sc2n1
1.8 µM | 1.73 µM | 1.76 µM | Cc1ccc(OCc2nn3c(=O)cc(C)nc3s2)c(C)c1
– | – | 0.59 µM | Cc1cc(=O)n2nc(COc3ccccc3F)sc2n1
– | 0.834 µM | 1.02 µM | Cc1ccc(OCc2nn3c(=O)cc(C)nc3s2)cc1
– | – | 6.18 µM | Cc1cc(=O)n2nc(COc3cccc(Cl)c3)sc2n1
– | – | 2.56 µM | Cc1cc(=O)n2nc(COc3cccc(Br)c3)sc2n1
– | 1.67 µM | 1.98 µM | Cc1cc(=O)n2nc(COc3cccc(F)c3)sc2n1
– | – | 0.555 µM | Cc1cc(=O)n2nc(COc3ccccc3)sc2n1
